Experimental data gathered from unrelated publications.
Lines come from different studies, so protocols differ.
Effect on: binding
VHL: von Hippel-Lindau disease tumor suppressor (VHL, Homo sapiens, UniProt P40337)
Pah: Phenylalanine-4-hydroxylase (Pah, Rattus norvegicus, UniProt P04176)

Cc1ncsc1-c1ccc(CNC(=O)[C@@H]2C[C@@H](O)CN2C(=O)[C@@H](NC(=O)C2(F)CC2)C(C)(C)C)c(OCCOc2ccc(CN3CCN(c4cc(-c5ccccc5O)nnc4N)CC3)cc2)c1 — Kd (VHL; SPR): 0.25 µM
Cc1cnc(-c2ccc(-c3ccc(NC(=O)Nc4c(F)cc(F)cc4F)cc3F)c3c2C(=O)NC3)[nH]1 — Kd (Serine/threonine-protein kinase 24 (STK24, Homo sapiens, UniProt Q9Y6E0); competition with immobilised ligand): 0.024 µM
C=C(C)[C@@H]1CC[C@]2(C)CC[C@]3(C)[C@H](CC[C@@H]4[C@@]5(C)CC[C@H](O)C(C)(C)[C@@H]5CC[C@]43C)[C@@H]12 — Kd (GTPase KRas (KRAS, Homo sapiens, UniProt P01116); ITC): 0.33 µM
CCCC[C@H](N)C(=O)O — Kd (Pah; fluorescence; pH 7.5): 17000 µM
Cc1cc2nc3c(=O)[nH]c(=O)nc-3n(C[C@H](O)[C@H](O)[C@H](O)COP(=O)(O)OP(=O)(O)OC[C@H]3O[C@@H](n4cnc5c(N)ncnc54)[C@H](O)[C@@H]3O)c2cc1C — Kd (Annexin A11 (Homo sapiens, UniProt P50995); lysate): 0.055 µM
C[C@]12CC[C@H](O)CC1=CC[C@@H]1[C@@H]2CC[C@]2(C)C(=O)CC[C@@H]12 — Kd (Sulfotransferase 2A1 (SULT2A1, Homo sapiens, UniProt Q06520); fluorescence): 0.29 µM
Cc1cc(Nc2cc3ncccc3c(N[C@@H]3C[C@H]4CC[C@@H](C3)N4CCC#N)n2)n[nH]1 — Kd (Serine/threonine-protein kinase DCLK1 (DCLK1, Homo sapiens, UniProt O15075); competition with immobilised ligand): 0.89 µM
CC(=O)N[C@H]1[C@H]([C@H](O)[C@H](O)CO)O[C@@](O[C@H]2[C@@H](O)[C@@H](CO)O[C@@H](O[C@H]3[C@H](O)[C@@H](NC(C)=O)C(O)O[C@@H]3CO)[C@@H]2O)(C(=O)O)C[C@@H]1O (stereo partly shown) — Kd (SIGLEC5 (Homo sapiens, UniProt O15389, C36A); NMR): 7000 µM
N[C@H](Cc1ccccc1)C(=O)O — Kd (Pah; fluorescence; pH 7.5): 8400 µM
Nc1ncnc2c1ncn2[C@@H]1O[C@H](CSCC[C@H](N)C(=O)O)[C@@H](O)[C@H]1O — Kd (mdh (Escherichia coli, UniProt P61889, del14-14/del9-10/V5N); ITC): 13.3 µM
CC1(C)Cc2c(-c3ccccc3)c(-c3ccc(Cl)cc3)c(CC(=O)NCC(=O)O)n2C1 — Kd (Prostaglandin E synthase (PTGES, Homo sapiens, UniProt O14684); ITC): 2.1 µM
COCCOc1cc(-c2scnc2C)ccc1CNC(=O)[C@@H]1C[C@@H](O)CN1C(=O)[C@@H](NC(=O)C1(F)CC1)C(C)(C)C — Kd (VHL; SPR): 0.062 µM
CC(C)[C@H](N)c1nc2cc(-c3ccncc3F)sc2c(=O)[nH]1 — Kd (Cell division cycle 7-related protein kinase (CDC7, Homo sapiens, UniProt O00311); MST): 0.00032 µM
Cc1ncsc1-c1ccc(CNC(=O)[C@@H]2C[C@H](O)CN2C(=O)[C@@H](NC(=O)C2(F)CC2)C(C)(C)C)c(OCCc2ccc(CN3CCN(c4cc(-c5ccccc5O)nnc4N)CC3)cc2)c1 — Kd (VHL; SPR): > 10 µM
CC(C)C[C@H](N)C(=O)O — Kd (Pah; fluorescence; pH 7.5): 93000 µM
NC(=O)[C@H](NNC(=O)c1c[nH]c2ccccc12)c1ccccc1 — Kd (GTPase KRas (KRAS, Homo sapiens, UniProt P01116, G12D); MST): 3.5 µM
